Experimental data from ChEMBL document CHEMBL3045688, “Cytotoxic and insecticidal activities of derivatives of harmine, a natural insecticidal component isolated from Peganum harmala” (2010).
Converted amounts (≈) assume the structure as drawn. The source made the active and inactive calls. The rule behind the calls is not given here.

Assays:
Culex quinquefasciatus [1] = test: Insecticidal activity against fourth-instar larval stage of Culex quinquefasciatus assessed as mortality at 1 mg/L after 24 hr; type: functional
Outline: (§1)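 Early 4th-instar Culex pipiens quinquefasciatus from laboratory cultures, 20 per bowl in 10 mL test solution at 27 °C. Compounds from a 10 g/L DMSO–acetone stock suspended in water with 0.5% Tween-80 to 1, 10, 50 or 100 mg/L final. Dead larvae, those unable to reach the surface on shaking, counted at 0, 2, 12 and 24 h. Abbott-corrected against solvent control; triplicate; probit analysis.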

Culex quinquefasciatus [2] = test: Insecticidal activity against fourth-instar larval stage of Culex quinquefasciatus assessed as increase in mortality at 50 to 100 mg/L after 24 hr; type: functional, organism-based
Outline: (§2)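 Early 4th-instar Culex pipiens quinquefasciatus larvae, 20 per bowl in 10 mL test solution. Compounds taken from a 10 g/L DMSO/acetone stock into water with 0.5% Tween-80 (final 1, 10, 50, 100 mg/L), held at 27 °C. Dead larvae, those unable to reach the surface on shaking, counted at 0, 2, 12 and 24 h. Abbott-corrected against solvent control, triplicate; LC50/LC90 by probit regression.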

Lipaphis erysimi [3] = test: Insecticidal activity against Lipaphis erysimi (mustard aphids) assessed as increase in mortality at 50 to 200 mg/L after 24 to 48 hr; type: functional, organism-based
Outline: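 Apterous adult Lipaphis erysimi reared on mustard leaves. Leaf discs carrying 30–50 aphids dipped 3 s in aqueous suspensions (10 g/L DMSO/acetone stock, 0.5% emulsifier) at 50, 100, 200 mg/L final, blotted, held at 25 ± 1 °C and 50–60% RH. Mortality scored at 24 and 48 h, corrected against solvent control. Triplicate; LC50/LC90 by probit–log concentration regression.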

Culex quinquefasciatus [4] = test: Insecticidal activity against fourth-instar larval stage of Culex quinquefasciatus assessed as increase in mortality after 2 to 24 hr; type: functional, organism-based; outline: as §2
Lipaphis erysimi [5] = test: Insecticidal activity against Lipaphis erysimi (mustard aphids) assessed as mortality at 200 mg/L after 48 hr; type: functional; details: in Brassica
Outline: (§3)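 Apterous adult Lipaphis erysimi reared on mustard leaves. Compounds from a 10 g/L DMSO–acetone stock suspended in water with 0.5% emulsifier to 50, 100 or 200 mg/L. Leaf discs carrying 30–50 aphids were dipped 3 s and blotted, then held at 25 ± 1 °C and 50–60% RH. Mortality scored at 24 and 48 h and corrected against solvent control. Triplicate; LC50/LC90 by probit–log concentration regression.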

[6] = Cytotoxicity against Spodoptera frugiperda (fall armyworm) Sf9 cells assessed as growth inhibition at 200 mg/L after 24 hr by MTT assay; type: functional; details: for inhibition of growth at 200 µg/mL: Spodoptera frugiperda, Sf9, 24 h, read-out: GI
Outline: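 Sf9 cells kept at 27 °C in TC-199-MK with 10% FCS, L-glutamine and penicillin–streptomycin–neomycin. Log-phase cells in 96-well plates were exposed for 6, 12 or 24 h to compounds diluted in medium from a 1,000 mg/L DMSO stock, with 1% DMSO final; DMSO alone as control. MTT added for 3 h, formazan dissolved in DMSO, A570 read. Inhibition % = (Acontrol−Atreatment)/Acontrol×100. Run in triplicate.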

Lipaphis erysimi [7] = test: Insecticidal activity against Lipaphis erysimi (mustard aphids) assessed as increase in mortality after 48 hr; type: functional
Culex quinquefasciatus [8] = test: Insecticidal activity against fourth-instar larval stage of Culex quinquefasciatus assessed as increase in mortality after 24 hr; type: functional; outline: as §1
Lipaphis erysimi [9] = test: Insecticidal activity against Lipaphis erysimi (mustard aphids) assessed as mortality at 50 mg/L after 24 hr; type: functional; details: in Brassica; outline: as §3
Culex quinquefasciatus [10] = test: Insecticidal activity against fourth-instar larval stage of Culex quinquefasciatus assessed as mortality at 100 mg/L after 24 hr; type: functional; outline: as §1
Culex quinquefasciatus [11] = test: Insecticidal activity against fourth-instar larval stage of Culex quinquefasciatus assessed as increase in mortality at 50 mg/L after 24 hr; type: functional, organism-based; outline: as §2
Sf9 = test: Cytotoxicity against Spodoptera frugiperda (fall armyworm) Sf9 cells assessed as growth inhibition at 1 to 200 mg/L after 6 to 24 hr by MTT assay; type: functional, cell-based
Outline: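 Sf9 insect cells grown at 27 °C in TC-199-MK with 10% FCS, L-glutamine and penicillin–streptomycin–neomycin. Log-phase cells exposed to compounds (DMSO stock, 1% final solvent), 6, 12 or 24 h. MTT (5 mg/mL stock) added for a further 3 h, formazan dissolved in DMSO, A570 read. Inhibition = (A control − A treated)/A control ×100. Solvent-only control, triplicate.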

With `O=C(O)C1Cc2c([nH]c3ccccc23)C(C(Cl)(Cl)Cl)N1` (stereo unspecified) the mortality at 1 µg/mL (Culex quinquefasciatus [1]) was less than 34.9%, the Activity (Culex quinquefasciatus [2]) was “Active” and the Activity (Lipaphis erysimi [3]) was “Active”. For the same molecule, the Activity (Culex quinquefasciatus [4]) was “Dose-dependent effect”.

With `COc1ccc2c(c1)[nH]c1c(C)nccc12` [HARMINE] the mortality at 200 µg/mL (Lipaphis erysimi [5]) was 49.6%, the Imax [6] was 40.31% and the Activity (Culex quinquefasciatus [2]) was “Active”. The Activity (Lipaphis erysimi [3]) was “Active”.

For `O=C(O)C1Cc2c([nH]c3ccccc23)C(c2ccccc2)N1` (stereo unspecified), the LC90 (Lipaphis erysimi [7]) was 240.1 µg/mL (≈ 821 µM), the LC90 (Culex quinquefasciatus [8]) was 88.29 µg/mL (≈ 302 µM) and the mortality at 200 µg/mL (Lipaphis erysimi [5]) was 87.3%. For the same molecule, the mortality at 50 µg/mL (Lipaphis erysimi [9]) was 36.4%, the mortality at 1 µg/mL (Culex quinquefasciatus [1]) was less than 34.9% and the mortality at 100 µg/mL (Culex quinquefasciatus [10]) was 93.3%. The inhibition of growth at 200 µg/mL [6] was 71.5%, the Activity (Culex quinquefasciatus [11]) was “Active” and the Activity (Culex quinquefasciatus [4]) was “Dose-dependent effect”.

In the case of `COC(=O)c1cc2c([nH]c3ccccc32)c(-c2ccccc2O)n1`, the mortality at 1 µg/mL (Culex quinquefasciatus [1]) is reported as less than 34.9%, the Activity (Culex quinquefasciatus [2]) is reported as “Active” and the Activity (Lipaphis erysimi [3]) is reported as “Active”. For the same molecule, the Activity (Culex quinquefasciatus [4]) was “Dose-dependent effect”.

With `COC(=O)C1Cc2c([nH]c3ccccc23)C(c2ccccc2)N1` (stereo unspecified) the mortality at 1 µg/mL (Culex quinquefasciatus [1]) was less than 34.9%, the Activity (Culex quinquefasciatus [2]) was “Active” and the Activity (Lipaphis erysimi [3]) was “Active”. The Activity (Culex quinquefasciatus [4]) was “Dose-dependent effect”.

In the case of `COC(=O)c1cc2c([nH]c3ccccc32)c(-c2ccccc2)n1`, the LC90 (Lipaphis erysimi [7]) is reported as 418.63 µg/mL (≈ 1380 µM), the LC50 (Lipaphis erysimi [7]; Lipaphis erysimi, in Brassica, 48 h) is reported as 68 µg/mL (≈ 225 µM) and the LC90 (Culex quinquefasciatus [8]) is reported as 295.13 µg/mL (≈ 976 µM). For the same molecule, the LC50 (Culex quinquefasciatus [8]; Culex quinquefasciatus, Instar larval stage, 24 h) was 24 µg/mL (≈ 79.3 µM), the mortality at 200 µg/mL (Lipaphis erysimi [5]) was 75.8% and the mortality at 50 µg/mL (Lipaphis erysimi [9]) was 15.3%. The mortality at 1 µg/mL (Culex quinquefasciatus [1]) was less than 34.9%, the mortality at 100 µg/mL (Culex quinquefasciatus [10]) was 80.5% and the Activity (Culex quinquefasciatus [11]) was “Active”. The Activity (Culex quinquefasciatus [4]) was “Dose-dependent effect”.

With `COc1cc(C2NC(C(=O)O)Cc3c2[nH]c2ccccc32)ccc1O` (stereo unspecified) the mortality at 1 µg/mL (Culex quinquefasciatus [1]) was less than 34.9%, the Activity (Culex quinquefasciatus [2]) was “Active” and the Activity (Lipaphis erysimi [3]) was “Active”. For the same molecule, the Activity (Culex quinquefasciatus [4]) was “Dose-dependent effect”.

In the case of `Cc1nc(C(=O)O)cc2c1[nH]c1ccccc12` [HARMAN-3-CARBOXYLIC ACID], the mortality at 1 µg/mL (Culex quinquefasciatus [1]) is reported as less than 34.9%, the Activity (Culex quinquefasciatus [2]) is reported as “Active” and the Activity (Lipaphis erysimi [3]) is reported as “Active”. The Activity (Culex quinquefasciatus [4]) was “Dose-dependent effect”.

For `COC(=O)C1Cc2c([nH]c3ccccc23)C(C)N1` (stereo unspecified), the mortality at 1 µg/mL (Culex quinquefasciatus [1]) was less than 34.9%, the Activity (Culex quinquefasciatus [2]) was “Active” and the Activity (Lipaphis erysimi [3]) was “Active”. The Activity (Culex quinquefasciatus [4]) was “Dose-dependent effect”.

With `COC(=O)c1cc2c([nH]c3ccccc32)c(-c2c(C)nn(-c3ccccc3)c2Cl)n1` the mortality at 1 µg/mL (Culex quinquefasciatus [1]) was less than 34.9%, the inhibition of growth at 200 µg/mL [6] was 60.9% and the Activity (Culex quinquefasciatus [2]) was “Active”. The Activity (Lipaphis erysimi [3]) was “Active” and the Activity (Culex quinquefasciatus [4]) was “Dose-dependent effect”.

With `CC1NC(C(=O)O)Cc2c1[nH]c1ccccc21` (stereo unspecified) the mortality at 1 µg/mL (Culex quinquefasciatus [1]) was less than 34.9%, the Activity (Culex quinquefasciatus [2]) was “Active” and the Activity (Lipaphis erysimi [3]) was “Active”. The Activity (Culex quinquefasciatus [4]) was “Dose-dependent effect”.

For `COC(=O)c1cc2c([nH]c3ccccc32)c(-c2ccc(Cl)cc2)n1`, the mortality at 1 µg/mL (Culex quinquefasciatus [1]) was less than 34.9%, the Activity (Culex quinquefasciatus [2]) was “Active” and the Activity (Lipaphis erysimi [3]) was “Active”. For the same molecule, the Activity (Culex quinquefasciatus [4]) was “Dose-dependent effect”.

For `O=C(O)C1Cc2c([nH]c3ccccc23)CN1` (stereo unspecified), the mortality at 1 µg/mL (Culex quinquefasciatus [1]) was less than 34.9%, the Activity (Culex quinquefasciatus [2]) was “Active” and the Activity (Lipaphis erysimi [3]) was “Active”. The Activity (Culex quinquefasciatus [4]) was “Dose-dependent effect”.

With `COC(=O)C1Cc2c([nH]c3ccccc23)C(C(Cl)(Cl)Cl)N1` (stereo unspecified) the mortality at 1 µg/mL (Culex quinquefasciatus [1]) was less than 34.9%, the Activity (Culex quinquefasciatus [2]) was “Active” and the Activity (Lipaphis erysimi [3]) was “Active”. The “growth inhibition (GI)” value (Sf9) was “inactive” and the Activity (Culex quinquefasciatus [4]) was “Dose-dependent effect”.

In the case of `COC(=O)C1Cc2c([nH]c3ccccc23)CN1` (stereo unspecified), the mortality at 1 µg/mL (Culex quinquefasciatus [1]) is reported as less than 34.9%, the Activity (Culex quinquefasciatus [2]) is reported as “Active” and the Activity (Lipaphis erysimi [3]) is reported as “Active”. The Activity (Culex quinquefasciatus [4]) was “Dose-dependent effect”.

In the case of `COC(=O)C1Cc2c([nH]c3ccccc23)C(c2ccc(O)c(OC)c2)N1` (stereo unspecified), the mortality at 1 µg/mL (Culex quinquefasciatus [1]) is reported as less than 34.9%, the Activity (Culex quinquefasciatus [2]) is reported as “Active” and the Activity (Lipaphis erysimi [3]) is reported as “Active”. For the same molecule, the Activity (Culex quinquefasciatus [4]) was “Dose-dependent effect”.

For `COC(=O)c1cc2c([nH]c3ccccc32)c(C)n1`, the mortality at 1 µg/mL (Culex quinquefasciatus [1]) was less than 34.9%, the Activity (Culex quinquefasciatus [2]) was “Active” and the Activity (Lipaphis erysimi [3]) was “Active”. The Activity (Culex quinquefasciatus [4]) was “Dose-dependent effect”.
